CHRM5 PAM: CHRM5 positive allosteric modulation. CHO-K1 hM5, Fluo-8 calcium, ACh EC20 PAM; 0% = ACh EC20, 100% = ACh EC100. activation, % at 3 µM. 360,000 compounds, 0.3% hits. AID 624038;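 active = activation above the run cutoff, the mean activation of all test compounds plus 3 SD, cut at about 18% in these data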
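Replicates: One well per compound, no replicates | System: Human M5 receptor in CHO-K1 cells | Benchmarks: Low control EC20 acetylcholine (0%), high control EC100 acetylcholine (100%) | Probe or stimulus: Acetylcholine, EC20 level | Times: Fluo-8 loading 80 min at 37 °C plus 30 min room temperature | Signal: Intracellular calcium via Fluo-8 fluorescence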
CHRM4 agonist: CHRM4 agonism in calcium assay; activation, % at 3 µM; P08173; CHO-K1 hM4/Gqi5, Fluo-8 calcium fluorescence; vehicle 0%, full acetylcholine response 100%; 360,000 compounds, 0.14% hits;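 active = activation above the run mean over all test wells plus 3 SD, cut at about 32% in these data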;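 also: peak over basal fluorescence ratio per well then scaled between controls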
Target sequence (P08173 whole entry, looked up): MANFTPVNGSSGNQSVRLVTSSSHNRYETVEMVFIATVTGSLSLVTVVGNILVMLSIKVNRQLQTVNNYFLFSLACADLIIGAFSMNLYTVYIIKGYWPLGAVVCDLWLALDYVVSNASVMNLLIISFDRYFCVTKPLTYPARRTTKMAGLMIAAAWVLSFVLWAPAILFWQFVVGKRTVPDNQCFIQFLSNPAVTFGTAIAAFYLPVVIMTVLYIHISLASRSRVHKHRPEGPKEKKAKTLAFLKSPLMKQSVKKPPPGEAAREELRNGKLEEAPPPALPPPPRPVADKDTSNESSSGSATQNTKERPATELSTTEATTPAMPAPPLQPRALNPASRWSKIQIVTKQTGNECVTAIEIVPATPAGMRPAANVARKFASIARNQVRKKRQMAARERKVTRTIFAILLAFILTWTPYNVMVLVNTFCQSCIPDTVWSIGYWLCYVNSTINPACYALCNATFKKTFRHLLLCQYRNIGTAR
CHRM4 antagonist: CHRM4 antagonism in calcium assay. P08173. CHO-hM4 cells, ACh EC80, Fluo-8 calcium fluorescence. inhibition, % at 3 µM. 360,000 compounds, 0.73% hits;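 active = inhibition above its plate's cutoff, the mean inhibition of sample wells plus 3 SD, cut at about 27% in these data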
M4 PAM: potentiates acetylcholine response at human M4 receptor | CHO-K1 hM4/Gqi5, Fluo-8 calcium fluorescence, ACh EC20; 0% = ACh EC20, 100% = maximal ACh | activation, % at 3 µM | 360,000 compounds, 0.4% hits | P08173;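 active = activation above its plate's cutoff, the mean activation of sample wells plus 3 SD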
CHRM5 antagonist: antagonists of human muscarinic M5 receptor (CHRM5); P08912; CHO-hM5 cells, Fluo-8 calcium fluorescence, ACh EC80; inhibition, % at 3 µM; 360,000 compounds, 0.59% hits; AID 624040;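 active = inhibition above a per-plate cutoff, the mean of that plate's test compounds plus 3 SD, cut at about 27% in these data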
CHRM5 agonist: agonists of human muscarinic M5 receptor (CHRM5); CHO-K1 hM5 cells, Fluo-8 calcium fluorescence; 0% DMSO wells, 100% maximal acetylcholine response; activation, % at 3 µM; 360,000 compounds, 0.19% hits;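 active = activation above the run's mean over test compounds plus 3 SD, cut at about 23% in these data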;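 also: signal is peak over basal fluorescence ratio across the kinetic read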
A number is an active result; 0 = inactive. In the library only some 1.8% were active in any assay of this set; here they are far more common.

SMILES | CHRM5 PAM | CHRM4 agonist | CHRM4 antagonist | M4 PAM | CHRM5 antagonist | CHRM5 agonist
CC1(C)CC(=O)C(=Cc2cn(CCC#N)nc2-c2ccc(Cl)cc2)C(=O)C1 | 0 | 0 | 0 | 19.8 | 0 | 0
CCN(C(=O)/C=C/c1ccc2c(c1)OCO2)c1ccccc1 | 20 | 0 | 0 | 24 | 0 | 0
COc1cc(/C=C2/SC(=S)N(Cc3ccccc3)C2=O)ccc1O | 0 | 0 | 0 | 0 | 0 | 23.3
COc1ccc(OCC(=O)NCCNC(=O)c2cccnc2)cc1 | 0 | 0 | 0 | 0 | 47.5 | 0
CCc1noc(N)c1C(=O)Nc1ccc(Cl)cc1 | 0 | 0 | 0 | 0 | 0 | 0
Fc1ccc2nc(C3CCCCN3Cc3nc(CC4CC4)no3)[nH]c2c1 (configuration not stated) | 26.9 | 0 | 0 | 0 | 0 | 0
CN1CCC2(CC1)N=C(c1ccc(F)cc1)C(=S)N2C(=O)c1ccc(C(C)(C)C)cc1 | 0 | 0 | 0 | 0 | 33 | 0
CC[C@]12c3[nH]c4ccc(Cl)cc4c3CCN1C(=O)[C@@H](CC(=O)NCCC1=CCCCC1)C[C@@H]2C(=O)N1CCN(C(=O)C2CC2)CC1 | 0 | 0 | 0 | 0 | 0 | 0
O=C(CCCn1ncn2c(cc3occc32)c1=O)NCc1cccc(Cl)c1 | 0 | 0 | 0 | 20.3 | 0 | 0
CCOC(=O)N1CCN(c2ccnc3cc(Cl)ccc23)CC1 | 0 | 0 | 77.2 | 0 | 0 | 0
O=C1NC(=O)C(c2ccccc2)(c2ccccn2)N1 (configuration not stated) | 0 | 0 | 0 | 0 | 0 | 0
Nc1nc(-c2ccccn2)nc(N)c1Cc1ccccc1F | 0 | 0 | 0 | 0 | 0 | 0
CC(C)C[C@@]12C(=O)N(c3cccc(F)c3)C(=O)N1[C@H](c1ccc(Cl)cc1)[C@@H]1C(=O)N(C3CCCCC3)C(=O)[C@@H]12 | 0 | 0 | 0 | 0 | 0 | 0
Fc1ccccc1CN1CCCCCCC1 | 0 | 0 | 0 | 0 | 0 | 0
O=c1[nH]c(C2CCCN(S(=O)(=O)c3ccccc3Cl)C2)nc2c1nnn2Cc1ccc2c(c1)OCCO2 (configuration not stated) | 0 | 0 | 0 | 0 | 0 | 0
CCOC(=O)N1CCC(N2CCN(C3CCCC3)C(CCO)C2)CC1 (configuration not stated) | 0 | 0 | 80 | 0 | 0 | 0
C[N+]1(CC(O)COCC2COc3ccccc3O2)CCOCC1 (configuration not stated) | 0 | 0 | 0 | 0 | 0 | 0
CCOC(=O)c1ccc(NC(=S)NCc2ccc(F)cc2)cc1 | 0 | 0 | 0 | 0 | 0 | 0
Nc1ncnc2c1ncn2[C@H]1C[C@H](O)[C@@H](COP(=O)(O)O)O1 | 0 | 0 | 30 | 0 | 0 | 0
CC(C)(C)N(CC#CCC1(O)c2ccccc2-c2ccccc21)CCO | 0 | 0 | 0 | 0 | 0 | 0
CC(C)(C)NC(=O)C(C1CC1)n1c(-c2ccccc2)nc2ccccc21 (configuration not stated) | 0 | 0 | 0 | 24 | 0 | 0
O=C(NCCc1ccccc1)c1ccc(NC(=O)C2CCC2)cc1 | 0 | 0 | 0 | 0 | 0 | 0
O=C(c1cccc(Cl)c1)N1CCCC(C(=O)N2CCCCCC2)C1 (configuration not stated) | 0 | 0 | 0 | 0 | 0 | 0
COc1cccc(NC(=O)CSCC(=O)O)c1 | 0 | 0 | 0 | 32.7 | 0 | 0
COc1cccc(CNC(=O)Cn2nc(C)c([N+](=O)[O-])c2C)c1 | 21 | 0 | 0 | 0 | 0 | 0
SMILES | CHRM5 PAM | CHRM4 agonist | CHRM4 antagonist | M4 PAM | CHRM5 antagonist | CHRM5 agonist
CCn1c(C)nc2cc(S(=O)(=O)C(F)(F)C(F)C(F)(F)F)ccc21 (configuration not stated) | 0 | 0 | 0 | 0 | 27 | 0
Cc1ccc(NC(C(=O)c2ccccc2)c2ccccc2)cc1 (configuration not stated) | 0 | 0 | 0 | 0 | 0 | 0
CCN(CC)c1ccc2cc(C=O)c(=O)oc2c1 | 0 | 0 | 0 | 0 | 0 | 29.3
CC1(C)C(=O)NC(=O)N1Cc1ccccc1 | 0 | 0 | 0 | 0 | 0 | 0
O=C(COC(=O)COc1ccccc1)Nc1ccc(Br)cc1Br | 0 | 0 | 0 | 0 | 0 | 0
CCc1cc(SC#N)cc(CC)c1NC(=O)CCl | 0 | 0 | 0 | 0 | 0 | 0
CCN(CC)CCNC(=O)c1ccc(NC(=O)c2ccc(S(=O)(=O)N3CCCCCC3)cc2)cc1 | 0 | 0 | 0 | 0 | 0 | 0
CCOC(=O)[C@]12CCCC=C1N(Cc1ccc3c(c1)OCO3)C(=O)[C@H](CC(=O)NCCC(C)C)C2 | 0 | 0 | 0 | 0 | 0 | 0
N#C/C(=N\Nc1ccc(S(=O)(=O)N2CCCCC2)cc1)C(N)=S | 0 | 0 | 0 | 0 | 0 | 0
COc1cccc(CNC(=O)CN2C(=O)c3ccccc3S2(=O)=O)c1 | 0 | 0 | 0 | 25 | 0 | 0
CC1(C)Cc2c(cnn2-c2cccc(F)c2)C(NC(=O)CSc2ccncc2)C1 (configuration not stated) | 0 | 0 | 0 | 0 | 0 | 0
Cn1c(-c2ccc3c(c2)OCO3)cnc1NCc1cccc(Cl)c1 | 0 | 0 | 32.3 | 0 | 0 | 0
O=S(=O)(c1ccc(-c2n[nH]c(=S)o2)cc1)N1CCCC1 | 0 | 0 | 0 | 0 | 0 | 0
O=C(Nc1ccc(Cl)cc1)c1nc[nH]c1C(=O)NCCCCNC(=O)c1[nH]cnc1C(=O)Nc1ccc(Cl)cc1 | 0 | 0 | 0 | 0 | 0 | 0
CCOC(=O)C1(Cc2ccc(OC)cc2)CCN(C(=O)CN2CCCCC2=O)CC1 | 0 | 0 | 0 | 0 | 28 | 0
O=C(COc1ccc2ccccc2c1)N/N=C/C1CC=CCC1 (configuration not stated) | 0 | 0 | 0 | 0 | 0 | 0
CCOc1ccc(S(=O)(=O)Nc2ccc(C(=O)N3CC(C)OC(C)C3)cc2)cc1 (configuration not stated) | 0 | 0 | 0 | 0 | 0 | 30.0
CC(=O)Nc1ccc(/C(C)=N/Nc2nc(N3CCOCC3)nc(N3CCOCC3)n2)cc1 | 0 | 0 | 0 | 0 | 0 | 0
Cc1ccccc1C(=O)NCC(=O)NNC(=O)CCN1CCN(c2ccccc2)CC1 | 0 | 0 | 0 | 0 | 0 | 0
CC(=O)CC(C)(C)Nc1nc2ccc([N+](=O)[O-])cc2o1 | 25 | 0 | 0 | 0 | 0 | 0
COc1ccc(NC(=O)COC(=O)C2CCCCC2)c([N+](=O)[O-])c1 | 0 | 0 | 0 | 0 | 0 | 0
